Measured values reported in ChEMBL document CHEMBL3739331, “Synthesis and Bioactivities of Kanamycin B-Derived Cationic Amphiphiles” (J Med Chem, 2015).
Converted amounts (≈) assume the structure as drawn. The source made the active and inactive calls. The calls are words filed in the database; no cut-off is given here.

Assays:
[1] = Hemolytic activity against mouse RBC at 125 ug/ml after 60 mins; format: ADME, cell-based, Erythrocyte; settings: red blood cells, read-out: Activity
Candida albicans [2] = assay: Antifungal activity against azole-resistant Candida albicans ATCC 64124 assessed as cell death after 24 hrs by time-kill assay; format: functional, organism-based
In short: (§1)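 Time-kill assay on C. albicans ATCC 64124 cultures exposed to test compound at 1/2 MIC, MIC and higher concentrations. Amphotericin B at 1 μg/mL and a no-drug culture serve as controls. CFU are counted at intervals over 24 h.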

Candida albicans [3] = assay: Antifungal activity against azole-resistant Candida albicans ATCC 10231 after 48 hrs by microbroth dilution method; format: functional; settings: ATCC 10231, 48 h
In short: (§2)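 Yeast MIC by broth microdilution, run in duplicate. The aminoglycoside compounds are read as MIC-0 (complete inhibition). Azoles are read as MIC-2 (50% inhibition).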

Candida albicans [4] = assay: Antifungal activity against azole-resistant Candida albicans MYA-1003 after 48 hrs by microbroth dilution method; format: functional; settings: MYA-1003, 48 h; in short: as §2
Klebsiella pneumoniae = assay: Antibacterial activity against Klebsiella pneumoniae ATCC 27736 by microdilution method; format: functional
In short: (§3)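 Broth microdilution MIC against the named bacterial strain, reported in μg/mL; each determination run at least in duplicate.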

Salmonella enterica = assay: Antibacterial activity against Salmonella enterica ATCC 14028 by microdilution method; format: functional; in short: as §3
Candida albicans [5] = assay: Antifungal activity against azole-resistant Candida albicans MYA-1237 after 48 hrs by microbroth dilution method; format: functional; settings: MYA-1237, 48 h; in short: as §2
Candida albicans [6] = assay: Antifungal activity against azole-resistant Candida albicans ATCC 64124 at MIC measured after 6 hrs by time-kill assay; format: functional; in short: as §1
Candida albicans [7] = assay: Antifungal activity against azole-resistant Candida albicans ATCC 64124 after 48 hrs by microbroth dilution method; format: functional; settings: ATCC 64124, 48 h; in short: as §2
Bacillus subtilis = assay: Antibacterial activity against Bacillus subtilis 168 by microdilution method; format: functional; settings: subsp. subtilis str. 168; in short: as §3
Staphylococcus aureus [8] = assay: Antibacterial activity against Staphylococcus aureus NRS22 (USA 600) by microdilution method; format: functional; in short: as §3
Serratia marcescens = assay: Activity of Serratia marcescens AAC(6')-2d assessed as compound acetylation activity by Ellman's method
A549 = assay: Cytotoxicity against human A549 cells after 24 hrs by resazurin assay; format: cell-based; settings: Homo sapiens, A549, 24 h
Pseudomonas aeruginosa = assay: Antibacterial activity against Pseudomonas aeruginosa ATCC 27853 by microdilution method; format: functional; in short: as §3
[9] = system: Mycobacterium tuberculosis; assay: Activity of Mycobacterium tuberculosis AAC(2')-1c assessed as compound acetylation activity by Ellman's method
[10] = system: Staphylococcus epidermidis; assay: Antibacterial activity against Staphylococcus epidermidis ATCC 12228 by microdilution method; format: functional; in short: as §3
Candida albicans [11] = assay: Antifungal activity against azole-resistant Candida albicans ATCC 90819 after 48 hrs by microbroth dilution method; format: functional; settings: ATCC 90819, 48 h; in short: as §2
[12] = Activity of AAC(3)-4 (unknown origin) assessed as compound acetylation activity by Ellman's method
Candida albicans [13] = assay: Antifungal activity against azole-resistant Candida albicans ATCC 90819 after 48 hrs in presence of posaconazole by checkerboard microdilution assay; format: functional; settings: ATCC 90819, 48 h
In short: (§4)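 Checkerboard combinations of the aminoglycoside amphiphile with posaconazole against yeast strains, run in duplicate. Each agent's MIC is taken alone and in combination. The fractional inhibitory concentration index (FICI) is calculated to classify the interaction.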

Candida albicans [14] = assay: Antifungal activity against azole-resistant Candida albicans ATCC 64124 after 48 hrs in presence of posaconazole by checkerboard microdilution assay; format: functional; settings: ATCC 64124, 48 h; in short: as §4
Staphylococcus aureus [15] = assay: Antibacterial activity against methicillin-resistant Staphylococcus aureus by microdilution method; format: functional
In short: (§5)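 Broth microdilution MIC, in μg/mL, against a panel of Gram-positive and Gram-negative strains. Run at least in duplicate.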

[16] = system: Bacillus subtilis subsp. subtilis str. 168; assay: Activity of Bacillus subtilis 168 APH(2'')-1a assessed as compound phosphorylation activity by Ellman's method
Enterococcus = assay: Antibacterial activity against vancomycin-resistant Enterococcus by microdilution method; format: functional; in short: as §5
Candida albicans [17] = assay: Antifungal activity against azole-resistant Candida albicans ATCC 10231 after 48 hrs in presence of posaconazole by checkerboard microdilution assay; format: functional; settings: ATCC 10231, 48 h; in short: as §4
Candida albicans [18] = assay: Antifungal activity against azole-susceptible Candida albicans ATCC MYA-2310 after 48 hrs in presence of posaconazole by checkerboard microdilution assay; format: functional; settings: ATCC MYA-2310, 48 h; in short: as §4
Candida albicans [19] = assay: Antifungal activity against azole-resistant Candida albicans MYA-1003 after 48 hrs in presence of posaconazole by checkerboard microdilution assay; format: functional; settings: MYA-1003, 48 h; in short: as §4
Candida albicans [20] = assay: Antifungal activity against azole-resistant Candida albicans ATCC 64124 assessed as cell membrane permeabilization at 1 times MIC after 1 hr by propidium iodide-staining based fluorescence microscopic analysis (reference value: <2%); format: functional
[21] = Cytotoxicity against human BEAS2B cells after 24 hrs by resazurin assay; format: cell-based, BEAS-2B; settings: Homo sapiens, BEAS-2B
Candida albicans [22] = assay: Antifungal activity against azole-susceptible Candida albicans ATCC MYA-2876 after 48 hrs by microbroth dilution method; format: functional; settings: ATCC MYA-2876, 48 h; in short: as §2
Candida albicans [23] = assay: Antifungal activity against azole-susceptible Candida albicans ATCC MYA-2876 after 48 hrs in presence of posaconazole by checkerboard microdilution assay; format: functional; settings: ATCC MYA-2876, 48 h; in short: as §4
Candida albicans [24] = assay: Antifungal activity against azole-resistant Candida albicans MYA-1237 after 48 hrs in presence of posaconazole by checkerboard microdilution assay; format: functional; settings: MYA-1237, 48 h; in short: as §4
Escherichia coli = assay: Antibacterial activity against Escherichia coli MC1061 by microdilution method; format: functional; in short: as §5
Staphylococcus aureus [25] = assay: Antibacterial activity against Staphylococcus aureus NRS385 (USA 300) by microdilution method; format: functional; in short: as §5
Aspergillus nidulans = assay: Antifungal activity against Aspergillus nidulans ATCC 38163 after 48 hrs by microbroth dilution method; format: functional; settings: ATCC 38163, 48 h
In short: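 Filamentous fungus MIC by broth microdilution, run in duplicate. All compounds are read as MIC-0 (complete inhibition).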

Candida albicans [26] = assay: Antifungal activity against azole-resistant Candida albicans ATCC 64124 at sub-MIC measured over 24 hrs by time-kill assay; format: functional, organism-based; in short: as §1
Candida albicans [27] = assay: Antifungal activity against azole-susceptible Candida albicans ATCC MYA-2310 after 48 hrs by microbroth dilution method; format: functional; settings: ATCC MYA-2310, 48 h; in short: as §2
[28] = system: Mycobacterium tuberculosis; assay: Activity of Mycobacterium tuberculosis Eis assessed as compound acetylation activity by Ellman's method
Enterobacter cloacae = assay: Antibacterial activity against Enterobacter cloacae ATCC 13047 by microdilution method; format: functional; in short: as §3
[29] = Activity of AAC(6')-1e/APH(2'')-1a (unknown origin) assessed as compound acetylation activity by Ellman's method
Acinetobacter baumannii = assay: Antibacterial activity against Acinetobacter baumannii ATCC 19606 by microdilution method; format: functional; in short: as §3
Candida albicans [30] = assay: Antifungal activity against azole-resistant Candida albicans ATCC 64124 assessed as cell membrane permeabilization at twice the MIC after 1 hr by propidium iodide-staining based fluorescence microscopic analysis (reference value: <2%); format: functional

For CCCCCCCCCCCCSC[C@@H]1O[C@@H](O[C@@H]2[C@@H](O)[C@H](O[C@@H]3O[C@@H](CN)[C@H](O)[C@@H](O)[C@@H]3N)[C@@H](N)C[C@H]2N)[C@@H](O)[C@H](N)[C@H]1O (stereo in doubt), the hemolysis at 1 h, 125 ug/ml [1] was 40%, the Activity (Candida albicans [2]) was “Active” and the MIC (Candida albicans [3]) was 31.2 µg/mL (≈ 46.7 µM). For the same compound, the MIC (Candida albicans [4]) was 31.2 µg/mL (≈ 46.7 µM), the MIC (Klebsiella pneumoniae) was greater than 128 µg/mL and the MIC (Salmonella enterica) was greater than 128 µg/mL. For the same compound, the MIC (Candida albicans [5]) was 31.2 µg/mL (≈ 46.7 µM), the LCK (Candida albicans [6]) was “>=2” and the MIC (Candida albicans [7]) was 31.2 µg/mL (≈ 46.7 µM). For the same compound, the MIC (Bacillus subtilis) was greater than 128 µg/mL, the MIC (Staphylococcus aureus [8]) was 16 µg/mL (≈ 24 µM) and the Activity (Serratia marcescens) was “inactive”. For the same compound, the IC50 (A549) was greater than 62.5 µg/mL, the MIC (Pseudomonas aeruginosa) was 32 µg/mL (≈ 47.9 µM) and the Activity [9] was “inactive”. The MIC [10] was greater than 128 µg/mL, the MIC (Candida albicans [11]) was 31.2 µg/mL (≈ 46.7 µM) and the Activity [12] was “inactive”. It also gave an MIC (Candida albicans [13]) of 4 µg/mL, an MIC (Candida albicans [14]) of 2 µg/mL and an MIC (Staphylococcus aureus [15]) of 32 µg/mL (≈ 47.9 µM). The Activity [16] was “inactive”, the MIC (Enterococcus) was 16 µg/mL (≈ 24 µM) and the MIC (Candida albicans [17]) was 8 µg/mL. The MIC (Candida albicans [18]) was 1 µg/mL, the MIC (Candida albicans [19]) was 2 µg/mL and the Activity (Candida albicans [20]) was 90%. The IC50 [21] was greater than 125 µg/mL, the MIC (Candida albicans [22]) was 31.2 µg/mL (≈ 46.7 µM) and the MIC (Candida albicans [23]) was 2 µg/mL. The MIC (Candida albicans [24]) was 2 µg/mL, the MIC (Escherichia coli) was greater than 128 µg/mL and the MIC (Staphylococcus aureus [25]) was 16 µg/mL (≈ 24 µM). For the same compound, the MIC (Aspergillus nidulans) was no more than 1.95 µg/mL, the Activity (Candida albicans [26]) was “Active” and the MIC (Candida albicans [27]) was 7.8 µg/mL (≈ 11.7 µM). For the same compound, the Activity [28] was “inactive”, the MIC (Enterobacter cloacae) was greater than 128 µg/mL and the Activity [29] was “inactive”. For the same compound, the MIC (Acinetobacter baumannii) was greater than 128 µg/mL and the Activity (Candida albicans [30]) was 44%.
